From ChEMBL document CHEMBL1132719, “cycloSal-Pronucleotides of 2'-fluoro-ara- and 2'-fluoro-ribo-2',3'- dideoxyadenosine as a strategy to bypass a metabolic blockade” (J Med Chem, 1999) come the findings set out here.

In series [1] the test system is CCRF-CEM. Put plainly: Antiviral activity evaluated as the ability to inhibit the replication of HIV-1 in human T-lymphocytic cells (CEM). In kind it is functional, cell-based. The method, boiled down:
(§1)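 CEM cells at 4 × 10^5 cells/mL infected with HIV-1 (HTLV-IIIB) or HIV-2 (ROD) at ~100 CCID50 per mL. Virus stocks came from infected MT-4 supernatants. Infected cells were mixed with serial compound dilutions. Giant cell formation was scored microscopically after 4–5 days. EC50 is the 50% effective concentration.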

Series [2] concerns C3H/3T3. The series is described as follows: (§2) Effect of compound against Moloney murine sarcoma virus (MSV)-induced transformation of C3H/3T3 embryo murine fibroblasts. In kind it is functional, cell-based. To be noted: Mus musculus. The method, boiled down:
(§3)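 C3H/3T3 cells seeded at 20 000 cells/mL and grown 24 h, then infected with 80 focus-forming units of MSV for 120 min. Medium was replaced with fresh medium containing the test compound. Transformation was examined microscopically after 6 days. EC50 is the concentration giving 50% inhibition of transformation. MCC is the minimum concentration causing microscopically visible morphological alteration of the cultures.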

Series [3] is described as follows: Partition coefficient (logP). Particulars: octanol/water. In kind it is physicochemical. The method, boiled down: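 Compound dissolved in 1-octanol, then an equal volume of water added. Phases were vortexed 10 min and separated by centrifugation. Each phase was analysed by RP-HPLC (UV 260 nm). P was calculated from the peak areas of the aqueous and organic phases.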

The nature of series [4]: Selectivity index by CC50 of CEM cells/EC50 of CEM cells against HIV-1. In kind it is functional, CCRF-CEM.
Series [5] deals with CCRF-CEM. Put plainly: Antiviral activity evaluated as the ability to inhibit the replication of HIV-2 in human T-lymphocytic cells (CEM). In kind it is functional, cell-based. The method, boiled down: as §1
For series [6], the system named is C3H/3T3. The series is described as follows: (§4) Minimal cytotoxic concentration required to cause morphological alteration of C3H/3T3 fibroblast culture cells. To be noted: Mus musculus. In kind it is functional. The method in brief:
as §3

Series [7] deals with CCRF-CEM. The series is described as follows: Cytotoxic concentration in Wild Type CEM cells. In kind it is functional. To be noted: Homo sapiens.
In series [8] the test system is C3H/3T3. The series is described as §4. In kind it is functional. Particulars: Mus musculus. The source holds these as a separate data set.
Series [9] deals with C3H/3T3. The series is described as §2. In kind it is functional, cell-based. To be noted: Mus musculus. The method, boiled down: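 C3H/3T3 murine embryo fibroblasts seeded at 20 000 cells/mL, incubated 24 h, then infected for 120 min with 80 focus-forming units of Moloney murine sarcoma virus. Medium then replaced with fresh medium containing serial compound concentrations. Cell transformation scored microscopically after 6 days; EC50 taken as the concentration giving 50% inhibition of virus-induced transformation.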
The source holds these as a separate data set.

The nature of series [10]: Hydrolysis half life in phosphate buffer. In kind it is ADME. The method, boiled down:
(§5)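 Triester at 0.71 mM final in 25 mM Sørensen phosphate buffer, pH 7.3, 37 °C, with AZT as internal standard. Aliquots were frozen in liquid air, then analysed by RP-HPLC (UV 260 nm). k was taken from the slope of the log degradation curve of the starting triester and t1/2 derived from k. Values are the mean of duplicates, in hours.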

A short description of series [11]: Hydrolysis half life in phosphate buffer. In kind it is ADME. The method in brief:
as §5

The structures appear in SMILES notation. Bounds are passed on as bounds.

For `OCC1C[C@H](F)C(n2cnc3c(O)ncnc32)O1` (stereo not given in full), the results for the concentration for a half-maximal effect (EC50) in the series with CCRF-CEM [1], with C3H/3T3 [2] and in the series with CCRF-CEM [5] were 41.7 µM, over 50 µM and 30 µM, respectively. The logP in [3] was -1.19. Besides, in [4], the SI is over 8. This compound also returned an MCC in the series with C3H/3T3 [6] of over 50 µM. The compound further returned a CC50 in the series on CCRF-CEM [7] of over 250 µM.

`Nc1ncnc2c1ncn2[C@H]1CC[C@@H](CO)O1` came in with an MCC in the series with C3H/3T3 [8] of over 50 µM. Moreover, the EC50 with CCRF-CEM [1] is 4.33 µM; with C3H/3T3 [9], 39.1 µM; in the series with CCRF-CEM [5], 4.55 µM. The compound further gave an SI in [4] of over 57. This compound also displayed a CC50 in the series with CCRF-CEM [7] of over 250 µM.

In the series on CCRF-CEM [7], `Cc1cn([C@H]2C=C[C@@H](CO)O2)c(=O)[nH]c1=O` [STAVUDINE] yielded a CC50 of 56 µM.

In the case of `OCC1C[C@@H](F)C(n2cnc3c(O)ncnc32)O1` (stereo not given in full), the figures for the EC50 in the series with CCRF-CEM [1], in the series on C3H/3T3 [2] and with CCRF-CEM [5] were over 250 µM, over 50 µM and over 250 µM, respectively. Moreover, the logP in [3] is -0.96. In the series on C3H/3T3 [6], this compound returned an MCC of over 50 µM. The compound also came in with a CC50 with CCRF-CEM [7] of over 250 µM.

As to `Nc1ncnc2c1ncn2C1OC(COP2(=O)OCc3ccccc3O2)C[C@H]1F` (stereo not given in full), in series [10], the half-life was 8.4 h. For the same compound, the EC50 was 19 µM in the series with CCRF-CEM [1], 4.7 µM with C3H/3T3 [2] and 13 µM in the series on CCRF-CEM [5]. Also, the log partition coefficient (logP) in series [3] turned out to be 0.72. Also, in [4], the SI is listed as over 19. In the series on C3H/3T3 [6], this compound registered an MCC of over 50 µM. Besides, the CC50 with CCRF-CEM [7] is over 250 µM.

Regarding `Nc1ncnc2c1ncn2C1OC(COP2(=O)OCc3ccccc3O2)C[C@@H]1F` (stereo not given in full), the EC50 in the series on CCRF-CEM [1] came to 4.53 µM; in the series with C3H/3T3 [2], 1.7 µM; in the series with CCRF-CEM [5] it was 1.85 µM. In series [3], this compound displayed a logP of 0.95. The same compound registered an SI in [4] of 74. Further, the MCC with C3H/3T3 [6] is over 50 µM. The compound further showed a half-life in series [11] of 8.9 h. In the series on CCRF-CEM [7], it took 137 µM to reach half-maximal cytotoxicity (CC50).

`Cc1cccc2c1OP(=O)(OC[C@@H]1C[C@@H](F)[C@H](n3cnc4c(N)ncnc43)O1)OC2` (stereo not given in full) showed a half-life in [10] of 23.4 h. The EC50 with CCRF-CEM [1] worked out at 11.7 µM; with C3H/3T3 [2], 2.83 µM; in the series on CCRF-CEM [5], 12.5 µM. Moreover, in [3], the logP is 0.93. The same compound returned an SI in [4] of 10. The same compound gave an MCC in the series on C3H/3T3 [6] of over 50 µM. The same compound yielded a 50% cytotoxic concentration (CC50) in the series on CCRF-CEM [7] of 118 µM.

In the case of `COc1ccc2c(c1)COP(=O)(OCC1C[C@@H](F)C(n3cnc4c(N)ncnc43)O1)O2` (stereo not given in full), the half-life in series [10] was 12.3 h. The EC50 with CCRF-CEM [1] stood at 20 µM; with CCRF-CEM [5], 25 µM. Also, the logP in series [3] came out at 0.71. Also, the SI in series [4] is recorded as over 12. Moreover, the CC50 in the series with CCRF-CEM [7] was over 250 µM.

On to `Cc1cccc2c1OP(=O)(OCC1C[C@H](F)C(n3cnc4c(O)ncnc43)O1)OC2` (stereo not given in full), for which the half-life in series [10] is 22.2 h. Further, the concentration for a half-maximal effect (EC50) in the series on CCRF-CEM [1] is 3.57 µM; in the series on C3H/3T3 [2], over 50 µM; with CCRF-CEM [5] it was 3.57 µM. In series [3], this compound came in with a lipophilicity (logP) of 0.51. This compound also showed an SI in [4] of 26. In the series with C3H/3T3 [6], the MCC is over 50 µM. The same compound came in with a CC50 in the series with CCRF-CEM [7] of over 250 µM.

`Nc1ncnc2c1ncn2[C@@H]1O[C@H](CO)C[C@@H]1F` [LODENOSINE] came in with an MCC in the series with C3H/3T3 [8] of over 50 µM. Further, the EC50 was 36.7 µM in the series with CCRF-CEM [1], over 50 µM in the series on C3H/3T3 [9] and 40 µM in the series on CCRF-CEM [5]. Besides, the log partition coefficient (logP) in series [3] was -0.16. In addition, the SI in [4] is over 6.8. In addition, the CC50 with CCRF-CEM [7] is over 250 µM.

`Nc1ncnc2c1ncn2[C@@H]1OC(CO)C[C@H]1F` (single isomer, unassigned) registered an MCC in the series with C3H/3T3 [8] of over 50 µM. Moreover, the EC50 is over 250 µM in the series with CCRF-CEM [1], over 50 µM with C3H/3T3 [9] and over 250 µM with CCRF-CEM [5]. The compound also came in with a lipophilicity (logP) in [3] of -0.2. In the series on CCRF-CEM [7], the CC50 was over 250 µM.

As for `Cc1cccc2c1OP(=O)(OCC1C[C@@H](F)C(n3cnc4c(O)ncnc43)O1)OC2` (stereo not given in full), the half-life in series [10] was 22.7 h. Also, the EC50 was 75 µM with CCRF-CEM [1], over 50 µM in the series on C3H/3T3 [2] and 31.7 µM with CCRF-CEM [5]. Besides, the lipophilicity (logP) in series [3] was found to be 0.24. The compound also gave an SI in series [4] of over 8. This compound had an MCC in the series with C3H/3T3 [6] of over 50 µM. The same compound had a CC50 in the series with CCRF-CEM [7] of over 250 µM.

Regarding `COc1ccc2c(c1)COP(=O)(OCC1C[C@H](F)C(n3cnc4c(N)ncnc43)O1)O2` (stereo not given in full), the half-life in series [10] was 13 h. Also, the results for the concentration giving a half-maximal response (EC50) in the series with CCRF-CEM [1] and in the series with CCRF-CEM [5] were 1.5 µM and 5.67 µM, respectively. The same compound returned a logP in series [3] of 1.04. For the same compound, the midpoint of cytotoxicity in the series with CCRF-CEM [7], the CC50, lay at 121 µM.

For `Cc1cccc2c1OP(=O)(OC[C@@H]1C[C@H](F)C(n3cnc4c(N)ncnc43)O1)OC2` (single isomer, unassigned), the half-life in series [10] is 21.6 h. Further, the EC50 in the series with CCRF-CEM [1] came to 3.67 µM; in the series on CCRF-CEM [5] it was 3.3 µM. This compound came in with a logP in [3] of 1.29. For the same compound, in [4], the SI is 44. Further, the CC50 with CCRF-CEM [7] is 146 µM.

In general, EC50 refers to the concentration needed to bring the measured effect to its halfway point. Lower therefore signals greater potency. In general, logP refers to the decadic logarithm of the partition coefficient of the neutral form, usually between octanol and water. A higher logP goes with higher lipophilicity. For orientation: CC50 means the concentration that lowers cell viability or growth by half. A lower CC50 goes with harm at low concentration. As usually defined, the half-life is the time needed for the level to fall by half in the phase considered. Read a high half-life as slow decline.
